SMILES strings stand for the structures.

Chain of Lanosterol 14-alpha demethylase (P10613 whole entry): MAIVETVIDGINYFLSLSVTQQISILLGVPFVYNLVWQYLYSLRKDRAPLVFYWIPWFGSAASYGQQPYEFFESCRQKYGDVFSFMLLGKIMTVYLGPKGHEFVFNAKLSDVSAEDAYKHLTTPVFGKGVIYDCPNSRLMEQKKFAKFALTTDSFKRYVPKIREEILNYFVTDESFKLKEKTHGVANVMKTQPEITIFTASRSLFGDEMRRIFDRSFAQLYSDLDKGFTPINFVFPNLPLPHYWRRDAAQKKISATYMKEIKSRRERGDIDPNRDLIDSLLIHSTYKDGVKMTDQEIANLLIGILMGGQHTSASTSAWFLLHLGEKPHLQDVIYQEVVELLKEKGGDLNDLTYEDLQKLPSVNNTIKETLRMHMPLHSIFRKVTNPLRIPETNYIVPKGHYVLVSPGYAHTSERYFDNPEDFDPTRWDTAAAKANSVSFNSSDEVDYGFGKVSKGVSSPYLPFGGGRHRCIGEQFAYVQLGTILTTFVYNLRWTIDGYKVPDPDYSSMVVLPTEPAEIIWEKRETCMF

System in the first data set: not listed separately
The experiment in a line: in vitro. Particulars: human, liver microsomes.
Take `O=C(N[C@@H](Cn1ccnc1)c1ccc(Cl)cc1Cl)c1ccc(-c2nnc(-c3cc(F)cc(OCC(F)(F)F)c3)o2)cc1`: the CLhep predicted at 0.75 h, 1 µM is 7.33 mL/min/kg.

Turning to `O=C(N[C@@H](Cn1ccnc1)c1ccc(Cl)cc1Cl)c1ccc(-c2nnc(-c3cc(-c4ccccn4)ccc3F)o2)cc1`, the CLhep predicted at 0.75 h, 1 µM was 6.85 mL/min/kg.

Take `O=C(N[C@@H](Cn1ccnc1)c1ccc(Cl)cc1Cl)c1ccc(-c2nnc(-c3cccc(Br)c3)o2)cc1`: the CLhep predicted at 0.75 h, 1 µM was 6.53 mL/min/kg.

System in the next data set: not listed separately
The experiment in a line: in vitro. Particulars: Sprague-Dawley, rat, liver microsomes. (In general: Liver microsomes are a subcellular fraction often used to study metabolism.)
`O=C(N[C@@H](Cn1ccnc1)c1ccc(Cl)cc1Cl)c1ccc(-c2nnc(-c3cc(F)cc(OCC(F)(F)F)c3)o2)cc1`: the intrinsic metabolic clearance (CLint scaled) (commonly the rate of metabolic loss divided by the concentration) at 0.75 h, 1 µM stood at 50.4 mL/min/kg.

As to `O=C(N[C@@H](Cn1ccnc1)c1ccc(Cl)cc1Cl)c1ccc(-c2nnc(-c3cc(-c4ccccn4)ccc3F)o2)cc1`, the intrinsic metabolic clearance (CLint scaled) at 0.75 h, 1 µM worked out at 49.4 mL/min/kg.

With `O=C(N[C@@H](Cn1ccnc1)c1ccc(Cl)cc1Cl)c1ccc(-c2nnc(-c3cccc(Br)c3)o2)cc1`, the CLint scaled at 0.75 h, 1 µM was 27 mL/min/kg.

System in another data set: not listed separately
The experiment in a line: in vitro. Particulars: CD-1, mouse, liver microsomes.
Consider `O=C(N[C@@H](Cn1ccnc1)c1ccc(Cl)cc1Cl)c1ccc(-c2nnc(-c3cc(F)cc(OCC(F)(F)F)c3)o2)cc1`, for which the CLhep predicted at 0.75 h, 1 µM was 43.6 mL/min/kg.

As for `O=C(N[C@@H](Cn1ccnc1)c1ccc(Cl)cc1Cl)c1ccc(-c2nnc(-c3cc(-c4ccccn4)ccc3F)o2)cc1`, the CLhep predicted at 0.75 h, 1 µM was 65 mL/min/kg.

Take `O=C(N[C@@H](Cn1ccnc1)c1ccc(Cl)cc1Cl)c1ccc(-c2nnc(-c3cccc(Br)c3)o2)cc1`: the CLhep predicted at 0.75 h, 1 µM is 55 mL/min/kg.

For another data set, the target named is Lanosterol 14-alpha demethylase (Aspergillus) (UniProt B8NUK6+Q9P8R0+G4WW85). The experiment in a line: Inhibition of Aspergillus fumigatus CYP51 assessed as reduction in [3-3H]eburicol 14alpha-demethylation at 0.75 uM preincubated for 60 secs followed by NADPH addition measured after 60 mins by RP-HPLC analysis relative to control.
Details: not given
Summed up: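 E. coli-expressed, purified CYP51 (0.5 μM) with rat NADPH-P450 reductase (1.0 μM), 100 μM dilauroylphosphatidylcholine, isocitrate dehydrogenase/isocitrate NADPH regeneration, in 50 mM K phosphate pH 7.2 with 10% glycerol and 0.1% Triton X-100. [3-3H]eburicol 25 μM final, inhibitor 0.75 μM final (1.5:1:50 inhibitor:enzyme:substrate), 37 °C. Started with 100 μM NADPH, 60 min, EtOAc extraction, radio-HPLC. Percent inhibition, triplicate, mean ± SD.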
As for `O=C(N[C@@H](Cn1ccnc1)c1ccc(Cl)cc1Cl)c1ccc(-c2nnc(-c3ccc(N4CCOCC4)cc3)o2)cc1`, the inhibition – broadly, the drop in the measured response relative to a control, in per cent – was found to be 3%.

As for `O=C(N[C@@H](Cn1ccnc1)c1ccc(Cl)cc1Cl)c1ccc(-c2nnc(-c3cccc(N4CCOCC4)c3)o2)cc1`, the inhibition is 15%.

Take `O=C(N[C@@H](Cn1ccnc1)c1ccc(Cl)cc1Cl)c1ccc(-c2nnc(-c3cc(F)cc(OCC(F)(F)F)c3)o2)cc1`: the inhibition was determined as 51%.

As for `O=C(N[C@@H](Cn1ccnc1)c1ccc(Cl)cc1Cl)c1ccc(-c2nnc(-c3cc(-c4ccccn4)ccc3F)o2)cc1`, the inhibition is 24%.

With `O=C(N[C@@H](Cn1ccnc1)c1ccc(Cl)cc1Cl)c1ccc(-c2nnc(-c3cccc(Br)c3)o2)cc1`, the inhibition is 41%.

System in a further data set: not listed separately
The experiment in a line: in vitro. The conditions noted are these: human, liver microsomes. This is another data set of the same source.
For `O=C(N[C@@H](Cn1ccnc1)c1ccc(Cl)cc1Cl)c1ccc(-c2nnc(-c3cc(F)cc(OCC(F)(F)F)c3)o2)cc1`, the CLint scaled at 0.75 h, 1 µM is 11.3 mL/min/kg.

As to `O=C(N[C@@H](Cn1ccnc1)c1ccc(Cl)cc1Cl)c1ccc(-c2nnc(-c3cc(-c4ccccn4)ccc3F)o2)cc1`, the intrinsic metabolic clearance (CLint scaled) at 0.75 h, 1 µM was 10.2 mL/min/kg.

The compound `O=C(N[C@@H](Cn1ccnc1)c1ccc(Cl)cc1Cl)c1ccc(-c2nnc(-c3cccc(Br)c3)o2)cc1` returned a CLint scaled at 0.75 h, 1 µM of 9.47 mL/min/kg.

System in a further data set: not listed separately
The experiment in a line: Half life in CD-1 mouse liver microsomes at 1 uM preincubated for 5 mins followed by NADPH addition measured up to 45 mins by LC-MS/MS analysis. The class given is ADME, microsome. The conditions noted are these: 0.75 h. In short, it runs like this: (§1)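 Pooled liver microsomes (0.5 mg/mL; male CD-1 mouse, male Sprague Dawley rat, or mixed-gender human) with 1 μM compound in 100 mM potassium phosphate pH 7.4, 3 mM MgCl2, 37 °C with shaking. 5 min preincubation, then 1 mM NADPH. Aliquots at 0, 3, 7, 15, 25, 45 min quenched in cold CH3CN with carbamazepine internal standard, then LC/MS/MS. Triplicate; T1/2 = ln2/k from the slope of ln % remaining versus time.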
Consider `O=C(N[C@@H](Cn1ccnc1)c1ccc(Cl)cc1Cl)c1ccc(-c2nnc(-c3cc(F)cc(OCC(F)(F)F)c3)o2)cc1`, for which the t1/2 is recorded as 65 min.

`O=C(N[C@@H](Cn1ccnc1)c1ccc(Cl)cc1Cl)c1ccc(-c2nnc(-c3cc(-c4ccccn4)ccc3F)o2)cc1`: the t1/2 is recorded as 23 min.

`O=C(N[C@@H](Cn1ccnc1)c1ccc(Cl)cc1Cl)c1ccc(-c2nnc(-c3cccc(Br)c3)o2)cc1` gave a t1/2 of 43 min.

System in the next data set: not listed separately
The experiment in a line: Lipophilicity, log P of the compound. The class given is physicochemical. Particulars: octanol/water.
For `O=C(N[C@@H](Cn1ccnc1)c1ccc(Cl)cc1Cl)c1ccc(-c2nnc(-c3ccc(N4CCOCC4)cc3)o2)cc1`, the logP (commonly a log measure of how a compound divides between an organic and an aqueous phase) stood at 4.45.

Regarding `O=C(N[C@@H](Cn1ccnc1)c1ccc(Cl)cc1Cl)c1ccc(-c2nnc(-c3cccc(N4CCOCC4)c3)o2)cc1`, the logP was 4.45.

Turning to `O=C(N[C@@H](Cn1ccnc1)c1ccc(Cl)cc1Cl)c1ccc(-c2nnc(-c3cc(F)cc(OCC(F)(F)F)c3)o2)cc1`, the logP worked out at 5.58.

Take `O=C(N[C@@H](Cn1ccnc1)c1ccc(Cl)cc1Cl)c1ccc(-c2nnc(-c3cc(-c4ccccn4)ccc3F)o2)cc1`: the logP is 5.49.

As to `O=C(N[C@@H](Cn1ccnc1)c1ccc(Cl)cc1Cl)c1ccc(-c2nnc(-c3cccc(Br)c3)o2)cc1`, the logP came out at 5.4.

System in another data set: not listed separately
The experiment in a line: in vitro. Particulars: CD-1, mouse, liver microsomes. This is another data set of the same source.
Regarding `O=C(N[C@@H](Cn1ccnc1)c1ccc(Cl)cc1Cl)c1ccc(-c2nnc(-c3cc(F)cc(OCC(F)(F)F)c3)o2)cc1`, the intrinsic clearance (CLint scaled) at 0.75 h, 1 µM is 84.7 mL/min/kg.

As for `O=C(N[C@@H](Cn1ccnc1)c1ccc(Cl)cc1Cl)c1ccc(-c2nnc(-c3cc(-c4ccccn4)ccc3F)o2)cc1`, the intrinsic clearance (CLint scaled) at 0.75 h, 1 µM turned out to be 238 mL/min/kg.

Turning to `O=C(N[C@@H](Cn1ccnc1)c1ccc(Cl)cc1Cl)c1ccc(-c2nnc(-c3cccc(Br)c3)o2)cc1`, the CLint scaled at 0.75 h, 1 µM turned out to be 126 mL/min/kg.

System in another data set: not listed separately
The experiment in a line: in vitro. Particulars: Sprague-Dawley, rat, liver microsomes. This is another data set of the same source.
Take `O=C(N[C@@H](Cn1ccnc1)c1ccc(Cl)cc1Cl)c1ccc(-c2nnc(-c3cc(F)cc(OCC(F)(F)F)c3)o2)cc1`: the CLhep predicted at 0.75 h, 1 µM is 29 mL/min/kg.

Take `O=C(N[C@@H](Cn1ccnc1)c1ccc(Cl)cc1Cl)c1ccc(-c2nnc(-c3cc(-c4ccccn4)ccc3F)o2)cc1`: the CLhep predicted at 0.75 h, 1 µM was 29 mL/min/kg.

Consider `O=C(N[C@@H](Cn1ccnc1)c1ccc(Cl)cc1Cl)c1ccc(-c2nnc(-c3cccc(Br)c3)o2)cc1`, for which the CLhep predicted at 0.75 h, 1 µM is 19 mL/min/kg.

System in the next data set: not listed separately
The experiment in a line: Half life in human liver microsomes at 1 uM preincubated for 5 mins followed by NADPH addition measured up to 45 mins by LC-MS/MS analysis. The conditions noted are these: 0.75 h. The class given is ADME, microsome. In short, it runs like this:
as §1
`O=C(N[C@@H](Cn1ccnc1)c1ccc(Cl)cc1Cl)c1ccc(-c2nnc(-c3cc(F)cc(OCC(F)(F)F)c3)o2)cc1` returned a t1/2 of 111 min.

`O=C(N[C@@H](Cn1ccnc1)c1ccc(Cl)cc1Cl)c1ccc(-c2nnc(-c3cc(-c4ccccn4)ccc3F)o2)cc1` had a t1/2 of 123 min.

`O=C(N[C@@H](Cn1ccnc1)c1ccc(Cl)cc1Cl)c1ccc(-c2nnc(-c3cccc(Br)c3)o2)cc1` yielded a t1/2 of 132 min.

A further data set addresses Lanosterol 14-alpha demethylase (Candida albicans (strain SC5314 / ATCC MYA-2876) (Yeast), UniProt P10613). The experiment in a line: Inhibition of Candida albicans CYP51 assessed as reduction in [3-3H]lanosterol 14alpha-demethylation at 0.75 uM preincubated for 60 secs followed by NADPH addition measured after 60 mins by RP-HPLC analysis relative to control. Particulars: 1 h. In short, it runs like this: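 C. albicans CYP51 expressed in E. coli and purified, 0.5 μM, with 1.0 μM rat NADPH-P450 reductase, dilauroylphosphatidylcholine and isocitrate dehydrogenase/isocitrate regeneration in 50 mM potassium phosphate pH 7.2, 10% glycerol, 0.1% Triton X-100. Substrate 25 μM final; inhibitor:enzyme:substrate 1.5:1:50. 37 °C, started with 100 μM NADPH. Sterols extracted with EtOAc, radio-HPLC. Triplicate, mean ± SD.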
`O=C(N[C@@H](Cn1ccnc1)c1ccc(Cl)cc1Cl)c1ccc(-c2nnc(-c3ccc(N4CCOCC4)cc3)o2)cc1`: the inhibition at 0.75 µM amounted to 29%.

As to `O=C(N[C@@H](Cn1ccnc1)c1ccc(Cl)cc1Cl)c1ccc(-c2nnc(-c3cccc(N4CCOCC4)c3)o2)cc1`, the inhibition at 0.75 µM stood at 58%.

With `O=C(N[C@@H](Cn1ccnc1)c1ccc(Cl)cc1Cl)c1ccc(-c2nnc(-c3cc(F)cc(OCC(F)(F)F)c3)o2)cc1`, the inhibition at 0.75 µM stood at 65%.

With `O=C(N[C@@H](Cn1ccnc1)c1ccc(Cl)cc1Cl)c1ccc(-c2nnc(-c3cc(-c4ccccn4)ccc3F)o2)cc1`, the inhibition at 0.75 µM was 83%.

For the compound `O=C(N[C@@H](Cn1ccnc1)c1ccc(Cl)cc1Cl)c1ccc(-c2nnc(-c3cccc(Br)c3)o2)cc1`, the inhibition at 0.75 µM is 84%.

System in another data set: not listed separately
The experiment in a line: Half life in Sprague-Dawley rat liver microsomes at 1 uM preincubated for 5 mins followed by NADPH addition measured up to 45 mins by LC-MS/MS analysis. In kind it is ADME, microsome. The conditions noted are these: 0.75 h. In short, it runs like this:
as §1
With `O=C(N[C@@H](Cn1ccnc1)c1ccc(Cl)cc1Cl)c1ccc(-c2nnc(-c3cc(F)cc(OCC(F)(F)F)c3)o2)cc1`, the t1/2 stood at 56 min.

Compound `O=C(N[C@@H](Cn1ccnc1)c1ccc(Cl)cc1Cl)c1ccc(-c2nnc(-c3cc(-c4ccccn4)ccc3F)o2)cc1` had a t1/2 of 57 min.

`O=C(N[C@@H](Cn1ccnc1)c1ccc(Cl)cc1Cl)c1ccc(-c2nnc(-c3cccc(Br)c3)o2)cc1`: the t1/2 came out at 106 min.

These data come from ChEMBL document CHEMBL4118269 (J Med Chem, 2018).
